Assay results: ChEMBL document CHEMBL1135464, “3-Aryl-2-quinolone derivatives: synthesis and characterization of in vitro and in vivo antitumor effects with emphasis on a new therapeutical target connected with cell migration” (J Med Chem, 2002)

Legend:
J82 [1] = assay: Cytotoxicity against J82 bladder cell lines using MTT colorimetric assay at 1x 10 E-5; format: functional, cell-based; settings: Homo sapiens
Outline: (§1)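 Human tumour lines from ATCC were grown at 37 °C in sealed dishes in MEM with 5% FCS. Cells were seeded at 40000 cells/mL in 96-well plates and left 24 h to plate. Each drug was then tested at six concentrations from 10^-5 to 10^-9 M. Growth was read by colorimetric MTT assay.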

LoVo = assay: Cytotoxicity measured on LoVo colon cell line using MTT colorimetric assay; format: functional, cell-based; settings: Homo sapiens; outline: as §1
A549 = assay: Cytotoxicity against A549 nonsmall lung cell line using MTT colorimetric assay; format: functional, cell-based; settings: Homo sapiens; outline: as §1
MCF7 = assay: Cytotoxicity against Breast cancer cell line MCF-7 using MTT colorimetric assay; format: functional, cell-based; settings: Homo sapiens; outline: as §1
T47D = assay: Cytotoxicity against Breast cancer cell line T-47D using MTT colorimetric assay; format: functional, cell-based; settings: Homo sapiens; outline: as §1
T-24 = assay: Cytotoxicity against T24 bladder cell lines using MTT colorimetric assay; format: functional, cell-based; settings: Homo sapiens; outline: as §1
U373 MG = assay: Cytotoxicity against U-373 MG glioblastomas using MTT colorimetric assay; format: functional, cell-based, U-373MG ATCC; settings: Homo sapiens; outline: as §1
U-87 MG = assay: Cytotoxicity against U-87 MG glioblastomas using MTT colorimetric assay; format: functional, cell-based, U-87MG ATCC; settings: Homo sapiens; outline: as §1
A 172 = assay: Cytotoxicity against A-172 glioblastomas using MTT colorimetric assay; format: functional, cell-based; settings: Homo sapiens; outline: as §1
[2] = Evaluated in vivo for maximum tolerated dose and found to be nontoxic; format: ADME, organism-based
HCT-15 = assay: Cytotoxicity against HCT-15 colon cell line using MTT colorimetric assay; format: functional, cell-based; settings: Homo sapiens; outline: as §1
PC-3 = assay: Cytotoxicity against prostate cell line PC-3 using MTT colorimetric assay; format: functional, cell-based; settings: Homo sapiens; outline: as §1
A-427 = assay: Cytotoxicity against A-427 nonsmall lung cell line using MTT colorimetric assay; format: functional, cell-based; settings: Homo sapiens; outline: as §1
J82 [3] = assay: Cytotoxicity against J82 bladder cell lines using MTT colorimetric assay; format: functional, cell-based; settings: Homo sapiens; outline: as §1
Mus musculus [4] = assay: Evaluated in vivo for maximum tolerated dose (MTD/4) using MXT mouse mammary adenocarcinoma model
Mus musculus [5] = assay: Evaluated in vivo for maximum tolerated dose (MTD/4) with Doxorubicin (DOX) using MXT mouse mammary adenocarcinoma model; format: functional
Outline: (§2)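 MXT-HS hormone-sensitive mammary adenocarcinoma maintained by monthly s.c. transplantation in 6-week-old female B6D2F1 mice. Doses are set as fractions of the MTD. Drugs given i.p.; ETO and DOX 9 times, the quinolone 20 times. Nine mice per group. Tumor area (mm2) is the product of the two largest perpendicular caliper diameters, measured weekly. Mean ± SEM; Mann-Whitney test.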

Mus musculus [6] = assay: Evaluated in vivo for maximum tolerated dose (MTD/2) with Doxorubicin (DOX) using MXT mouse mammary adenocarcinoma model; format: functional; outline: as §2
Mus musculus [7] = assay: Evaluated in vivo for maximum tolerated dose (MTD/4) using MXT mouse mammary adenocarcinoma model; format: functional; outline: as §2
Mus musculus [8] = assay: Evaluated in vivo for maximum tolerated dose (MTD/2) using MXT mouse mammary adenocarcinoma model; format: functional; outline: as §2
Mus musculus [9] = assay: Evaluated in vivo for maximum tolerated dose (MTD/8) using MXT mouse mammary adenocarcinoma model; format: functional; outline: as §2
Mus musculus [10] = assay: Evaluated in vivo for maximum tolerated dose (MTD16) using MXT mouse mammary adenocarcinoma model; format: functional; outline: as §2
Mus musculus [11] = assay: Evaluated in vivo for maximum tolerated dose (MTD/2) using MXT mouse mammary adenocarcinoma model ( highly toxic)
Mus musculus [12] = assay: Evaluated in vivo for maximum tolerated dose (MTD/8) using MXT mouse mammary adenocarcinoma model
Mus musculus [13] = assay: Evaluated in vivo for maximum tolerated dose (MTD/16) using MXT mouse mammary adenocarcinoma model ( ineffective); format: ADME, organism-based; outline: as §2
Mus musculus [14] = assay: Evaluated in vivo for maximum tolerated dose (MTD/4) using MXT mouse mammary adenocarcinoma model; remark: listed apart in the source

Structure (SMILES) | IC50 (LoVo) | IC50 (A549) | IC50 (MCF7) | IC50 (T47D) | IC50 (T-24) | IC50 (U373 MG) | IC50 (U-87 MG) | IC50 (A 172) | MTD [2] | IC50 (HCT-15) | IC50 (PC-3) | IC50 (A-427) | also measured
COc1ccc(-c2cc3c(OC)cc(OC)cc3n(CCC(=O)OCc3ccccc3)c2=O)cc1 | > 10 µM | > 10 µM | > 10 µM | > 10 µM | > 10 µM | > 10 µM | > 10 µM | > 10 µM | 160 mg/kg | > 10 µM | > 10 µM | > 10 µM | IC50 (J82 [1]): > 10 µM
COc1ccc(-c2cc3c(OC)cc(OC)cc3n(CCc3nnn[nH]3)c2=O)cc1 | > 10 µM | > 10 µM | > 10 µM | > 10 µM | > 10 µM | > 10 µM | > 10 µM | > 10 µM | 160 mg/kg | > 10 µM | > 10 µM | > 10 µM | IC50 (J82 [3]): > 10 µM; MTD/8 (Mus musculus [4]): 20 mg/kg; MTD/4 (Mus musculus [5]): 40 mg/kg; MTD/2 (Mus musculus [6]): 80 mg/kg
COc1cccc2c1C(=O)c1c(O)c3c(c(O)c1C2=O)C[C@@](O)(C(=O)CO)C[C@@H]3O[C@H]1C[C@H](N)[C@H](O)[C@H](C)O1 [DOXORUBICIN] | – | – | – | – | – | – | – | – | – | – | – | – | MTD/4 (Mus musculus [7]): 2.5 mg/kg; MTD/2 (Mus musculus [8]): 5 mg/kg; MTD/8 (Mus musculus [9]): 1.25 mg/kg; MTD/16 (Mus musculus [10]): 0.63 mg/kg
COc1cc([C@@H]2c3cc4c(cc3[C@@H](O[C@@H]3O[C@@H]5CO[C@@H](C)O[C@H]5[C@H](O)[C@H]3O)[C@H]3COC(=O)[C@H]23)OCO4)cc(OC)c1O [ETOPOSIDE] | – | – | – | – | – | – | – | – | – | – | – | – | MTD/2 (Mus musculus [11]): 40 mg/kg; MTD/8 (Mus musculus [12]): 10 mg/kg; MTD/16 (Mus musculus [13]): 5 mg/kg; MTD/4 (Mus musculus [14]): 20 mg/kg
